This note sets out measurements from ChEMBL document CHEMBL1144837, “Antimitotic and antiproliferative activities of chalcones: forward structure-activity relationship” (J Med Chem, 2008).

In general, IC50 refers to the point on the concentration scale where inhibition reaches its midpoint. Low values mean greater potency, high ones weaker potency.

In assay [1] the test system is K562. As to the kind of experiment: Cell cycle arrest in human K562 cells assessed as accumulation at G2/M phase at 10 uM after 24 hrs by flow cytometry. The class given is functional. The gist of the method:
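K562 cells exposed 24 h at 10 µM, then stained with propidium iodide at 4 °C overnight and analysed by flow cytometry. After doublets and aggregates were excluded on an FL2-area/FL2-width plot, cells were assigned to G0/G1, S and G2/M, and the G2/M fraction was scored.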
Background: Flow cytometry measures light scatter and fluorescence of single cells or particles in a stream.

The next assay concerns N2a. Kind of assay: Cytotoxicity against mouse N2A cells after 24 hrs by MTT assay. It is filed as functional, cell-based. The gist of the method:
(§1)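 MTT viability assay: exponentially growing cells were seeded at 3 × 10^3 cells/well and held 24 h before drug addition. Formazan was dissolved in isopropanol and read by absorbance relative to untreated wells. IC50 is the concentration giving 50% growth loss against a control-cell standard curve after 24 h incubation. Run in triplicate, at least three separate experiments.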

For another assay, the system named is SW48. Kind of assay: Cytotoxicity against human SW48 cells after 24 hrs by MTT assay. The class given is functional, cell-based. As to conditions: SW48, 24 h. A digest of the protocol: as §1
Background: Tetrazolium assays rely on reduction of a dye to a coloured formazan, in cell work by metabolically active cells.

A further assay relates to HCT-116. Kind of assay: Cytotoxicity against human HCT116 cells after 24 hrs by MTT assay. The class given is functional, cell-based. As to conditions: HCT-116, 24 h. A digest of the protocol:
as §1

A further assay deals with RL. As to the kind of experiment: Cytotoxicity against human RL cells after 24 hrs by MTT assay. The class given is functional, cell-based. A digest of the protocol: as §1
Assay [2] has as its system K562. As to the kind of experiment: Cytotoxicity against human K562 cells after 24 hrs by MTT assay. It is filed as functional, cell-based. As to conditions: K562, 24 h. The gist of the method: as §1
Assay [3] can be described thus: Cytotoxicity against human Messa cells after 24 hrs by MTT assay. The class given is functional, cell-based. As to conditions: MES-SA. A digest of the protocol: as §1
The next assay has as its system CCRF-CEM. Kind of assay: Cytotoxicity against human CEM cells after 24 hrs by MTT assay. The class given is functional, cell-based. A digest of the protocol: as §1
A further assay has as its system MCF7. Kind of assay: Cytotoxicity against human MCF7 cells after 24 hrs by MTT assay. As to conditions: MCF7, 24 h. The class given is functional, cell-based. A digest of the protocol:
as §1

In another assay the test system is NIH3T3. As to the kind of experiment: Cytotoxicity against mouse NIH3T3 cells after 24 hrs by MTT assay. As to conditions: NIH3T3, 24 h. The class given is functional, cell-based. A digest of the protocol:
as §1

In another assay the test system is L1210. As to the kind of experiment: Cytotoxicity against mouse L1210 cells after 24 hrs by MTT assay. The class given is functional, cell-based. As to conditions: L1210, 24 h. The gist of the method:
as §1

Assay [4] can be described thus: Cytotoxicity against human HNO150 cells after 24 hrs by MTT assay. It is filed as functional, cell-based. As to conditions: HNO150, 24 h. A digest of the protocol: as §1

As for `COc1cccc(OC)c1C(=O)/C=C/c1cccc(F)c1`, in the assay with K562 [1], the Activity is 27%.
In the case of `CCOc1cc(OCC)c(/C=C/C(=O)c2c(OC)cccc2OC)c(OCC)c1`, the Activity in the assay on K562 [1] was found to be 12%.
The same measure, in the same setting: the same measure for `COc1ccc(/C=C/C(=O)c2ccc(OC)cc2OC)c(OC)c1`: 25%; for `COc1cc(O)c(C(=O)/C=C/c2ccccc2)c(OC)c1` [FLAVOKAWAIN B]: 28%; for `COc1cc(/C=C/C(=O)c2c(OC)cccc2OC)cc(OC)c1OC`: 25%.
The same measure, in the same setting: the same measure for `COc1ccc(/C=C/C(=O)c2c(OC)cccc2OC)c(OC)c1`: 22%.
In the case of `COc1cc(OC)c(/C=C/C(=O)c2c(OC)cccc2OC)c(OC)c1`, the IC50 in the assay on N2a was 2.2 µM; with SW48 it was 0.25 µM; with HCT-116, 0.45 µM; with RL, 0.8 µM; with K562 [2] it was 50 µM; in [3], 1 µM. Also, the half-maximal inhibitory concentration (IC50) with CCRF-CEM is 0.65 µM; with MCF7, 60 µM; with NIH3T3 it was 30 µM; with L1210, 7 µM; in assay [4], 1.3 µM. In the assay on K562 [1], the Activity is 84%.
In the case of `CCOc1cccc(OCC)c1C(=O)/C=C/c1c(OC)cc(OC)cc1OC`, in the assay on K562 [1], the Activity stood at 10%.
Same read-out and setting: the value for `CCOc1ccc(/C=C/C(=O)c2c(OCC)cccc2OCC)c(OCC)c1` was 11%; that for `COc1ccc(/C=C/C(=O)c2c(OC)cc(OC)cc2OC)c(OC)c1` was 15%.
Still for that read-out and setting: the same measure for `COc1cc(O)c(C(=O)/C=C/c2cccc(F)c2)c(OC)c1`: 48%; for `COc1cc(OC)c(/C=C/C(=O)c2c(OC)cc(N)cc2OC)c(OC)c1`: 74%; for `O=C(/C=C/c1c(Cl)cccc1Cl)c1ccccc1`: 28%.
Same read-out and setting: the value for `COc1ccc(C(=O)/C=C/c2c(OC)cc(OC)cc2OC)c(OC)c1` (stereo in doubt; 52) was 72%.
On to `COc1cc(O)c(C(=O)/C=C/c2ccccc2Cl)c(OC)c1`, for which the Activity with K562 [1] is recorded as 43%.
Same read-out and setting: the value for `COc1ccc(C(=O)/C=C/c2cc(OC)c(OC)cc2OC)c(O)c1` was 15%; that for `COc1cc(OC)c(C(=O)/C=C/c2c(OC)cccc2OC)c(OC)c1` was 64%.
`COc1cccc(OC)c1C(=O)/C=C/c1c(Cl)cccc1Cl`: in the assay on K562 [1], the Activity stood at 39%.
Still for that read-out and setting: the same measure for `COc1ccc(C(=O)/C=C/c2c(F)cccc2Cl)c(O)c1`: 19%; for `COc1ccc(C(=O)/C=C/c2cccc(OC)c2OC)c(O)c1`: 22%.
On the same count and under the same terms, the same measure for `COc1ccc(C(=O)/C=C/c2c(OC)cc(OC)cc2OC)c(O)c1`: 19%.
Same read-out and setting: the value for `COc1cc(OC)c(OC)cc1/C=C/C(=O)c1c(OC)cccc1OC` was 49%; that for `COc1cccc(OC)c1C(=O)/C=C/c1c(OC)c(F)c(OC)c(F)c1OC` was 46%; that for `COc1ccc(C(=O)/C=C/c2c(OC)cc(OC)cc2OC)c(OC)c1` (stereo in doubt; 3) was 86%.
As to `COc1ccccc1/C=C/C(=O)c1c(OC)cccc1OC`, the Activity in the assay with K562 [1] is given as 18%.
As to `COc1ccc(C(=O)/C=C/c2ccc(OC)c(OC)c2)c(O)c1`, the Activity in the assay with K562 [1] was 18%.
Turning to `COc1ccc(C(=O)/C=C/c2c(OC)cccc2OC)c(O)c1`, the Activity in the assay with K562 [1] is 18%.
On the same count and under the same terms, the value for `COc1ccc(C(=O)/C=C/c2ccc(OC)c(OC)c2OC)c(O)c1` was 20%.
Still for that read-out and setting: the value for `COc1cccc(/C=C/C(=O)c2ccc(OC)cc2O)c1` was 26%; that for `COc1ccc(C(=O)/C=C/c2cccc(F)c2)c(O)c1` was 40%.
The same measure, in the same setting: the value for `CC[C@]1(O)C[C@H]2CN(CCc3c([nH]c4ccccc34)[C@@](C(=O)OC)(c3cc4c(cc3OC)N(C=O)[C@H]3[C@@](O)(C(=O)OC)[C@H](OC(C)=O)[C@]5(CC)C=CCN6CC[C@]43[C@@H]65)C2)C1` [VINCRISTINE] was 72%; that for `COc1ccc(C(=O)/C=C/c2c(Cl)cccc2OC)c(O)c1` was 45%; that for `COc1cc(/C=C/C(=O)c2c(O)cc(OC)cc2OC)cc(OC)c1` was 11%.
On to `COc1ccc(C(=O)/C=C/c2ccccc2Cl)c(OC)c1`, for which the Activity in the assay with K562 [1] is given as 42%.
Still for that read-out and setting: the value for `COc1cc(O)c(C(=O)/C=C/c2c(Cl)cccc2Cl)c(OC)c1` was 26%.
Regarding `COc1cc(OC)c(/C=C/C(=O)c2c(OC)cc(OC)cc2OC)c(OC)c1`, the IC50 with N2a worked out at 4 µM; in the assay on SW48 it was 0.8 µM; in the assay on HCT-116, 1 µM; in the assay with RL, 0.9 µM; in the assay on K562 [2], 50 µM; in [3] it was 2.2 µM. The 50% inhibitory concentration (IC50) with CCRF-CEM was found to be 1.9 µM; with MCF7, 52 µM; in the assay with NIH3T3 it was 30 µM; in the assay on L1210, 8.5 µM; in assay [4], 10 µM. The Activity in the assay with K562 [1] is listed as 86%.
For the compound `COc1cc(O)c(C(=O)/C=C/c2ccccc2OC)c(OC)c1`, the Activity with K562 [1] amounted to 41%.
The same measure, in the same setting: the same measure for `CCOc1cc(OCC)c(/C=C/C(=O)c2c(OCC)cc(OCC)cc2OCC)c(OCC)c1`: 18%.
The same measure, in the same setting: the same measure for `COc1ccc(C(=O)/C=C/c2cccc(F)c2)c(OC)c1`: 32%.
With `COc1cccc(OC)c1C(=O)/C=C/c1ccc(C(F)(F)F)cc1`, the Activity in the assay on K562 [1] is 23%.
As for `COc1cccc(OC)c1C(=O)/C=C/c1ccccc1Cl`, the Activity in the assay with K562 [1] came to 23%.
Turning to `COc1cc(OC)c(/C=C/C(=O)c2ccc(Cl)c(Cl)c2)c(OC)c1`, the Activity with K562 [1] was found to be 30%.
Still for that read-out and setting: the value for `COc1ccc(/C=C/C(=O)c2c(OC)cccc2OC)c(OC)c1OC` was 19%.
In the case of `COc1cc(/C=C/C(=O)c2ccc(OC)cc2O)cc(OC)c1`, in the assay on K562 [1], the Activity amounted to 40%.
As for `COc1cccc(OC)c1C(=O)/C=C/c1ccccc1F`, the Activity with K562 [1] is given as 38%.
Still for that read-out and setting: the value for `COc1cccc(OC)c1C(=O)/C=C/c1c(C)cc(C)cc1C` was 23%.
Same read-out and setting: the value for `COc1ccc(C(=O)/C=C/c2ccc(OC)cc2OC)c(O)c1` was 18%; that for `COc1cccc(OC)c1C(=O)/C=C/c1cccc(Cl)c1` was 19%.
`COc1ccc(C(=O)/C=C/c2ccc(Cl)cc2)c(O)c1`: the Activity in the assay on K562 [1] came to 10%.
`COc1cccc(OC)c1/C=C/C(=O)c1ccccc1`: the Activity in the assay with K562 [1] came to 34%.
On to `COc1cccc(OC)c1/C=C/C(=O)c1c(OC)cccc1OC`, for which the concentration for half-maximal inhibition (IC50) with N2a was found to be 55 µM; in the assay with SW48, 10 µM; in the assay on HCT-116, 9 µM; with RL, 40 µM; in the assay on K562 [2], 80 µM; in assay [3] it was 10 µM. The IC50 in the assay on CCRF-CEM is 6 µM; with MCF7, 75 µM; in the assay on NIH3T3, 60 µM; in the assay on L1210, 34 µM; in assay [4], 62 µM. In addition, the Activity in the assay with K562 [1] came to 78%.
Regarding `COc1ccc(C(=O)/C=C/c2ccccc2Cl)c(O)c1`, the Activity in the assay with K562 [1] is on record as 67%.
With `COc1cccc(OC)c1C(=O)/C=C/c1ccccc1`, the Activity in the assay on K562 [1] is reported as 45%.
Still for that read-out and setting: the value for `COc1cccc(/C=C/C(=O)c2c(O)cc(OC)cc2OC)c1` was 52%.
Still for that read-out and setting: the same measure for `COc1cc(O)c(C(=O)/C=C/c2c(OC)cccc2OC)c(OC)c1`: 12%; for `COc1cccc(/C=C/C(=O)c2c(OC)cccc2OC)c1`: 29%.
On the same count and under the same terms, the value for `CCOc1cccc(OCC)c1C(=O)/C=C/c1c(OC)cccc1OC` was 14%; that for `COc1ccc(C(=O)/C=C/c2cc(OC)ccc2OC)c(O)c1` was 32%.
In the case of `COc1ccc(C(=O)/C=C/c2cc(OC)c(OC)c(OC)c2)c(O)c1`, the Activity with K562 [1] came out at 20%.
The same measure, in the same setting: the value for `COc1cc(O)c(C(=O)/C=C/c2ccc3c(c2)OCO3)c(OC)c1` was 13%.
